Data set [1] relates to C[C@@]1(F)[C@H](O)[C@@H](COP(=O)(O)OP(=O)(O)OP(=O)(O)O)O[C@H]1n1ccc(=O)[nH]c1=O. The experiment in a line: (§1) Activity of HCV NS5B polymerase S282T mutant. Conditions: Hepacivirus hominis. In a few lines: (§2)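 Recombinant HCV NS5B S282T (21-aa C-terminally truncated, E. coli-expressed, metal-affinity purified) in a de novo steady-state RNA synthesis assay on an unprimed minus-IRES RNA template. Run at 27°C in 50 mM HEPES pH 7.5 with 5 mM MgCl2 and 2 mM DTT. For the CTP analog, UTP/GTP/ATP were fixed at 10/100/100 μM while 32P-CTP and the inhibitor were varied. For the UTP analog, CTP/ATP/GTP were fixed at 10/100/100 μM while 32P-UTP and the inhibitor were varied.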

Data set [2] concerns C[C@@]1(F)[C@H](O)[C@@H](COP(=O)(O)OP(=O)(O)OP(=O)(O)O)O[C@H]1n1ccc(N)nc1=O. The data set is described as §1. Conditions: Hepacivirus hominis. In a few lines:
as §2

The subject of data set [3] is C[C@@]1(F)[C@H](O)[C@@H](CO)O[C@H]1n1ccc(N)nc1=O. The experiment in a line: Ratio of Kcat to Km for cloned 2'-deoxycytidine kinase in human HepG2 cells assessed as formation of formation of […] monophosphate by spectrophotometry. It counts as cell-based.
Data set [4] has as its system Huh-7. The experiment in a line: Ratio of Kcat to Km for cloned NDPK in human HuH7 cells assessed as formation of […] triphosphate by spectrophotometry. It counts as cell-based.
Data set [5] addresses T1, Uridine-cytidine kinase 1 (Homo sapiens) (UniProt Q9HA47).
T1 sequence (whole entry): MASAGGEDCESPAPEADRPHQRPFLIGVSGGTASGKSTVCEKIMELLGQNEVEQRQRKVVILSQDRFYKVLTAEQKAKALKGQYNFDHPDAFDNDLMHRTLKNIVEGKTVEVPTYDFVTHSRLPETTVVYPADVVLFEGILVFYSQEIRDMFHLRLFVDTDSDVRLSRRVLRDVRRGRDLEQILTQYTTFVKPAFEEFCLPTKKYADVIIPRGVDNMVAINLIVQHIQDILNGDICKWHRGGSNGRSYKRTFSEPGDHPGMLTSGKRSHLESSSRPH
Kind of data set: Activity of cloned uridine-cytidine kinase 1 in human HuH7 cells up to 1 mM. It counts as cell-based. Conditions: Huh-7.

Data set [6] addresses Deoxycytidine kinase (Homo sapiens) (UniProt P27707). The experiment in a line: Activity of cloned deoxycytidine kinase in human HepG2 cells up to 1 mM. It counts as cell-based.
Data set [7] concerns the target T2, Thymidine kinase, cytosolic (Homo sapiens) (UniProt P04183).
T2 sequence (whole entry): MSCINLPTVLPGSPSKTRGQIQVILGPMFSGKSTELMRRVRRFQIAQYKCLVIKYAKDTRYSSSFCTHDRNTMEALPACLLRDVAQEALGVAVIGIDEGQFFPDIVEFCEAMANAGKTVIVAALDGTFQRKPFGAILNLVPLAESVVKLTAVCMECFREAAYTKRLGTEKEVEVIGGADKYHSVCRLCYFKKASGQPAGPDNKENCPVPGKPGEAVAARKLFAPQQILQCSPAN
Kind of data set: Activity of thymidine kinase 1 up to 1 mM.

Data set [8] addresses T3, Thymidine kinase 2, mitochondrial (Homo sapiens) (UniProt O00142).
T3 sequence (whole entry): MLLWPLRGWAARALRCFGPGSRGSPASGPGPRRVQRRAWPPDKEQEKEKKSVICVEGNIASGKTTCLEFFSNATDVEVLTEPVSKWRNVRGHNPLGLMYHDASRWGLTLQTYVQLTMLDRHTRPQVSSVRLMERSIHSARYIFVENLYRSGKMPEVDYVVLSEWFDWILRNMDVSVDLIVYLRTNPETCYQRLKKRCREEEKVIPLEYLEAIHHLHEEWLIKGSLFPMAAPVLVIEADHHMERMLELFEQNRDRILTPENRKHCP
Kind of data set: Activity of thymidine kinase 2 up to 1 mM.

Data set [9] concerns Hepacivirus hominis. Kind of data set: Activity of wild type HCV NS5B polymerase. The method, boiled down: (§3)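 De novo RNA synthesis by NS5B lacking 21 C-terminal residues, in 50 mM HEPES pH 7.5 with 5 mM MgCl2 and 2 mM DTT at 27°C. Template was unprimed minus-IRES RNA, 2.8 μg each of enzyme and template. CTP 10 μM, ATP and GTP 100 μM; 32P-UTP and inhibitor were varied. Aliquots were quenched with EDTA/NaCl/citrate.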

Data set [10] concerns Hepacivirus hominis. Kind of data set: Ratio of Ki to Km for wild type HCV NS5B polymerase. In a few lines: as §3
Data set [11] deals with RNA-directed RNA polymerase (Hepacivirus hominis), O39930 [S282T]. Kind of data set: Ratio of Ki to Km for HCV NS5B polymerase S282T mutant. In a few lines:
as §2

Data set [12] concerns Hepacivirus hominis. Kind of data set: Fold resistance, ratio of Ki/Km for HCV NS5B polymerase S282T mutant to Ki/Km for wild type HCV NS5B polymerase. In a few lines: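 Ki and Km were measured for wild-type and S282T NS5B (C-terminal Δ21) by steady-state de novo RNA synthesis. Conditions were an unprimed minus-IRES template, 27°C, 50 mM HEPES pH 7.5, 5 mM MgCl2, 2 mM DTT, and varied 32P-labelled natural NTP with varied inhibitor. Fold resistance = (Ki/Km mutant)/(Ki/Km wild type).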

Data set [13] deals with Hepatitis C virus. The experiment in a line: Antiviral activity against wild type HCV infected in human HuH7 cells assessed as inhibition of viral RNA replication after 4 days by replicon assay in absence of DCTD inhibitor zedularine. It counts as functional. Conditions: Hepacivirus hominis; Huh-7. The method, boiled down: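 Clone A Huh-7 replicon cells at 1,500 cells/well, without G418. Threefold serial compound dilutions were given with or without 100 μM zebularine, for 4 days at 37°C in 5% CO2. Replicon RNA was quantified by single-step multiplex RT-PCR, and activity was taken as ΔCT relative to the no-drug control.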
On the technique in general: Replicon systems follow genome replication, usually without infectious particles.

Data set [14] relates to Hepatitis C virus. Kind of data set: Antiviral activity against HCV harboring NS5B polymerase S282T mutation infected in human HuH7 cells assessed as inhibition of viral RNA replication after 4 days by replicon assay in absence of DCTD inhibitor zedularine. It counts as functional. The following applies: Hepacivirus hominis; Huh-7. The method, boiled down: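 Huh-7 clone A subgenomic replicon cells carrying NS5B S282T (selected by serial passage with 2′-C-methyladenosine) were seeded at 1,500 cells/well without G418. Threefold compound dilutions were added alone or with 100 μM zebularine, followed by 4 days at 37°C, 5% CO2. Replicon RNA was quantified by single-step multiplex RT-PCR, and activity was taken as ΔCT versus the no-drug control to give EC90.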

The subject of data set [15] is Huh-7. The experiment in a line: Activity of cloned NDPK in human HuH7 cells assessed as formation of uridine triphosphate by spectrophotometry. It counts as cell-based. In a few lines: (§4)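 Recombinant human kinase read out by PK/LDH coupling, following NADH oxidation at 340 nm. Rates were measured over varied substrate levels and fitted for steady-state parameters.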

Data set [16] has as its system Huh-7. Kind of data set: Ratio of Kcat to Km for cloned NDPK in human HuH7 cells assessed as formation of uridine triphosphate by spectrophotometry. It counts as cell-based. The method, boiled down: as §4
The subject of data set [17] is Huh-7. Kind of data set: Ratio of Kcat to Km for cloned NDPK in human HuH7 cells assessed as formation of RO2433 triphosphate by spectrophotometry. It counts as cell-based. In a few lines: as §4
The target of data set [18] is Creatine kinase B-type (Homo sapiens) (UniProt P12277). The experiment in a line: Activity of human creatine kinase isoform BB assessed as formation of RO2433 triphosphate at 200 uM.
The species named for data set [19] is Homo sapiens. The experiment in a line: Activity of human creatine kinase isoform MB assessed as formation of RO2433 triphosphate at 200 uM.
Data set [20] concerns the target Creatine kinase M-type (Homo sapiens) (UniProt P06732). Kind of data set: Activity of human creatine kinase isoform MM assessed as formation of RO2433 triphosphate at 200 uM.
In data set [21] the target is T4, Phosphoglycerate kinase (Saccharomyces cerevisiae S288c) (UniProt P00560).
T4 sequence (whole entry): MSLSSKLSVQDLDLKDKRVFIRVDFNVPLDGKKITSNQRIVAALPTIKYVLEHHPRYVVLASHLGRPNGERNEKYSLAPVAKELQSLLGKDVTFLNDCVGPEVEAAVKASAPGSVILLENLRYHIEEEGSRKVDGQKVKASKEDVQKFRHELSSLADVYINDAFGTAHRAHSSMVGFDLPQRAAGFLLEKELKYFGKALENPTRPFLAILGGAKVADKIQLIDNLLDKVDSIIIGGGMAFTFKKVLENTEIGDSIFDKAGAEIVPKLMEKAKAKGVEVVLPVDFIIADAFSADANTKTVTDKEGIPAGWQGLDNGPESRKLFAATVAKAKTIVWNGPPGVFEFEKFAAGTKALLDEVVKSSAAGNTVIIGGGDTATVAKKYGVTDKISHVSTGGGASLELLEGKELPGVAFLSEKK
The experiment in a line: Activity of yeast 3-phosphoglycerate kinase assessed as formation of RO2433 triphosphate at 200 uM.

The source made the active and inactive calls. No cut-off for these calls is given here.

Sequence of Deoxycytidine kinase (Homo sapiens) (P27707 whole entry, looked up): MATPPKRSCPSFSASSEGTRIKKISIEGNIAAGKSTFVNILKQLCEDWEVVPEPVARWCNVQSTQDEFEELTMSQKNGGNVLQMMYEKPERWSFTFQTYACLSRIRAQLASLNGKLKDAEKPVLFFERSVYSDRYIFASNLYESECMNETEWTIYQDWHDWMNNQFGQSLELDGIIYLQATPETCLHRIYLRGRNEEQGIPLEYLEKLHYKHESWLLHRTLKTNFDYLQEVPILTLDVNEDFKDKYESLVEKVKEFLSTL
Sequence of Deoxycytidine kinase (Homo sapiens), P27707 (P27707 whole entry): as the sequence (P27707 whole entry, looked up) above
Sequence of Creatine kinase B-type (Homo sapiens) (P12277 whole entry, canonical isoform): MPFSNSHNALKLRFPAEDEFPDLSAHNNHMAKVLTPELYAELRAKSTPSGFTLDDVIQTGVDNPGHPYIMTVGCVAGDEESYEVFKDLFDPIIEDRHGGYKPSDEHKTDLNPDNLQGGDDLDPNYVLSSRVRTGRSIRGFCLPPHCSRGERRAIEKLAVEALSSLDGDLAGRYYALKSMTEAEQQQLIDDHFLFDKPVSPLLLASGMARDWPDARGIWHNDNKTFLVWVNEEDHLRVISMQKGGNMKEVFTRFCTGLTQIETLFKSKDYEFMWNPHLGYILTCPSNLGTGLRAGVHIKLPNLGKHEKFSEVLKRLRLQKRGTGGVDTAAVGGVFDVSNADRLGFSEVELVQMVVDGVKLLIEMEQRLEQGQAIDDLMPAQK
Sequence of Creatine kinase M-type (Homo sapiens) (P06732 whole entry, canonical isoform): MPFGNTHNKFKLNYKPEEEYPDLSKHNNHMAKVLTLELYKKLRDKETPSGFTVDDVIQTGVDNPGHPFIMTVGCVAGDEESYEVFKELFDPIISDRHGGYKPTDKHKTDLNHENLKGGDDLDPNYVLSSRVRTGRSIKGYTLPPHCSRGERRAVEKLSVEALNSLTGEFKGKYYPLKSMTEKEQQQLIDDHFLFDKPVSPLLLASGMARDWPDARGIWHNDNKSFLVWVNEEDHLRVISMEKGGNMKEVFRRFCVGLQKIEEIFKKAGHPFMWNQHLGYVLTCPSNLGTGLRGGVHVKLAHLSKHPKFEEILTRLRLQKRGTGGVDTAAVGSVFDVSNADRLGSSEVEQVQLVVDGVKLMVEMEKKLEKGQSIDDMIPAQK

As to “RNA-directed RNA polymerase (Hepacivirus hominis), O39930 S282T”, the Km (usually the substrate concentration at which the rate is half of its maximum) in data set [1] amounted to 0.15 µM; in data set [2], 0.052 µM.

With “Deoxycytidine kinase (Homo sapiens), P27707”, in data set [3], the kcat/Km turned out to be 1.9 ×10⁻⁴ /µM/s.

On to `C[C@@]1(F)[C@H](O)[C@@H](COP(=O)(O)OP(=O)(O)O)O[C@H]1n1ccc(N)nc1=O`, for which the kcat/Km in data set [4] was 15000 M⁻¹ s⁻¹.

Take `C[C@@]1(F)[C@H](O)[C@@H](CO)O[C@H]1n1ccc(=O)[nH]c1=O`: the outcome in data set [5], in [6], in [7] and in data set [8] was inactive.

On to `C[C@@]1(F)[C@H](O)[C@@H](COP(=O)(O)OP(=O)(O)OP(=O)(O)O)O[C@H]1n1ccc(N)nc1=O`, for which the Michaelis constant (Km) in data set [9] was 0.074 µM. The Ki/Km in data set [10] turned out to be 0.8; in data set [11], 6. Moreover, the Ratio in data set [12] came out at 7.5.

For `C[C@@]1(F)[C@H](O)[C@@H](COP(=O)(O)O)O[C@H]1n1ccc(=O)[nH]c1=O`, the outcome in data set [13] and in [14] was Active.

Take `C[C@@]1(F)[C@H](O)[C@@H](COP(=O)(O)OP(=O)(O)OP(=O)(O)O)O[C@H]1n1ccc(=O)[nH]c1=O`: the Ki/Km stood at 6.2 in [10] and 147 in data set [11]. Besides, the Ratio in data set [12] came out at 23.7.

`O=c1ccn([C@@H]2O[C@H](COP(=O)(O)OP(=O)(O)O)[C@@H](O)[C@H]2O)c(=O)[nH]1`: in data set [15], the Km was 156 µM; the kcat (usually the number of substrate molecules converted per active site and unit of time at saturation) was 145 s⁻¹. Moreover, the kcat/Km in [16] amounted to 930000 M⁻¹ s⁻¹.

Regarding `C[C@@]1(F)[C@H](O)[C@@H](COP(=O)(O)OP(=O)(O)O)O[C@H]1n1ccc(=O)[nH]c1=O`, the kcat/Km in [17] was found to be 46000 M⁻¹ s⁻¹. Further, the outcome in data set [18], in data set [19], in data set [20] and in data set [21] was inactive.
